In ChEMBL document CHEMBL5042469, “Unique Molecular Interaction with the Histone Deacetylase 6 Catalytic Tunnel: Crystallographic and Biological Characterization of a Model Chemotype” (J Med Chem, 2021):

Columns and labels:
Histone deacetylase 5 = Histone deacetylase 5 (Homo sapiens, UniProt Q9UQL6); assay: Inhibition of full length human HDAC5 using FAM-labeled acetylated peptide as substrate by electrophoretic mobility shift assay
Method in brief: (§1)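 Full-length human HDAC isoform enzymatic assay by electrophoretic mobility shift, using a FAM-labelled acetylated peptide substrate. […] Values are the mean of duplicate experiments with 95% confidence intervals.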

Histone deacetylase 4 = Histone deacetylase 4 (Homo sapiens, UniProt P56524); assay: Inhibition of full length human HDAC4 using FAM-labeled acetylated peptide as substrate by electrophoretic mobility shift assay; method in brief: as §1
[1] = molecular target: T1, Protein deacetylase HDAC6 (Homo sapiens, UniProt Q9UBN7); assay: Binding affinity to human HDAC6 by jump dilution assay
T1 sequence (Q9UBN7 whole entry): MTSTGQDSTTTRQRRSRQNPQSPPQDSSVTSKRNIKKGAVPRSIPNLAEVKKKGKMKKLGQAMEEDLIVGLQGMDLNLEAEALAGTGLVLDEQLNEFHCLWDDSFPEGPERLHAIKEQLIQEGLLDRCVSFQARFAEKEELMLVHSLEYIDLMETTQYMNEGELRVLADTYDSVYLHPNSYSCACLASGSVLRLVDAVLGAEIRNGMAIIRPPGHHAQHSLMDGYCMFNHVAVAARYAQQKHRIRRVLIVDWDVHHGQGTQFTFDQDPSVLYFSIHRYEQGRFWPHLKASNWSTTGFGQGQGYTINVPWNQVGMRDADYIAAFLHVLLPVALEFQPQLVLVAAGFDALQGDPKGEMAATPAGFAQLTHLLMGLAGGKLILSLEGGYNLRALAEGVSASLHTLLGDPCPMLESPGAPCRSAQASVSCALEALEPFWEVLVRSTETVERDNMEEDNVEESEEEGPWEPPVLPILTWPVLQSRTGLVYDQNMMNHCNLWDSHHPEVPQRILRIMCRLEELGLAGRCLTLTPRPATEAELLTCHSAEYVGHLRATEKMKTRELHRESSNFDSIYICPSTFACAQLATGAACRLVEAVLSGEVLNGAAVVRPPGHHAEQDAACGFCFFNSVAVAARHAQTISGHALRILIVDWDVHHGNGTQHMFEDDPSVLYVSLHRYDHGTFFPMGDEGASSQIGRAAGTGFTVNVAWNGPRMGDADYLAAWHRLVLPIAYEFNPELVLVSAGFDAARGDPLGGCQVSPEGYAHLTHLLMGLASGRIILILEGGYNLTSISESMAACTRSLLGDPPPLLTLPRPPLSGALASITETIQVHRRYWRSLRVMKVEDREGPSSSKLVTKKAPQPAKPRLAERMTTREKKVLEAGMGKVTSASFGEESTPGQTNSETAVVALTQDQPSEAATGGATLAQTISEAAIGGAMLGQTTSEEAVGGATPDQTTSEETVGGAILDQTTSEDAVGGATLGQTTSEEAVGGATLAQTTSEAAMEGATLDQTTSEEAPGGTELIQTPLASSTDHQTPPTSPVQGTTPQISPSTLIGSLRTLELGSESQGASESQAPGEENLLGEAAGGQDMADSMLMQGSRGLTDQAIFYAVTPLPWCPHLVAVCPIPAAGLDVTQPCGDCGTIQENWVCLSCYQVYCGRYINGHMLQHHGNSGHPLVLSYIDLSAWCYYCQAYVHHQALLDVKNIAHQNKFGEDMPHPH

Histone deacetylase 9 = Histone deacetylase 9 (Homo sapiens, UniProt Q9UKV0); assay: Inhibition of full length human HDAC9 using FAM-labeled acetylated peptide as substrate by electrophoretic mobility shift assay; method in brief: as §1
MV4-11 [2] = assay: Induction of apoptosis in human MV4-11 cells assessed as viable cells at 0.25 uM incubated for 15 mins by Annexin-V/FITC staining based FACS analysis (reference value: 35.53%); type: functional; conditions: MV4-11, 0.25 h, read-out: Activity
Method in brief: (§2)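 MV4-11 cells were dosed, then washed twice in cold PBS and resuspended in binding buffer at 1×10^6 cells/mL. Cells were stained with FITC-annexin V and propidium iodide for 15 min in the dark, diluted with binding buffer and analysed by flow cytometry within 1 h. Quadrants: LL viable, LR early apoptotic, UR late apoptotic. Duplicate experiments averaged; DMSO control.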

MV4-11 [3] = assay: Induction of apoptosis in human MV4-11 cells assessed as viable cells at 0.50 uM incubated for 15 mins by Annexin-V/FITC staining based FACS analysis (reference value: 35.53%); type: functional; conditions: MV4-11, 0.25 h, read-out: Activity; method in brief: as §2
MV4-11 [4] = assay: Induction of apoptosis in human MV4-11 cells assessed as viable cells at 4 uM incubated for 15 mins by Annexin-V/FITC staining based FACS analysis (reference value: 35.53%); type: functional; conditions: MV4-11, 0.25 h, read-out: Activity; method in brief: as §2
MV4-11 [5] = assay: Induction of apoptosis in human MV4-11 cells assessed as late apoptotic cells at 2 uM incubated for 15 mins by Annexin-V/FITC staining based FACS analysis (reference value: 4.17%); type: functional; conditions: 0.25 h; method in brief: as §2
[6] = Stability in mouse plasma assessed as compound remaining measured after 15 mins; type: ADME, cell-free; conditions: read-out: Stability
[7] = Stability in mouse plasma measured assessed as compound remaining after 60 mins; type: ADME, cell-free; conditions: read-out: Stability
[8] = Stability in human whole blood assessed as compound remaining measured after 30 mins; type: ADME, tissue-based; conditions: read-out: Stability
[9] = Half life in mouse plasma incubated for 1 hr; type: ADME, cell-free
Method in brief: (§3)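 Compound was incubated in mouse plasma or in pooled human whole blood. […] Triplicate studies, averaged.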

[10] = Half life in human whole blood incubated for 1 hr; type: ADME, tissue-based; method in brief: as §3
[11] = Half life in Balb/c mouse at 50 mg/kg, ip by LC-MS/MS analysis; type: ADME, organism-based; conditions: in vivo
Method in brief: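 Male BALB/c mice received a single intraperitoneal dose from a 50 mg/mL solution in 5% DMSO, 30% PEG400, 1% Tween80 and 64% saline. Blood was collected at several time points and the compound quantified by triple-quadrupole LC-MS/MS.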

[12] = molecular target: T2, Protein deacetylase HDAC6 (Homo sapiens) (UniProt Q9UBN7); assay: Binding affinity to human HDAC6 assessed as residence time by two-step reversible inhibition model
T2 sequence (whole entry): T1 sequence (Q9UBN7 whole entry)

[13] = molecular target: T1, Protein deacetylase HDAC6; assay: Inhibition of full length human HDAC6 preincubated for 3 hrs
MV4-11 [14] = assay: Induction of apoptosis in human MV4-11 cells assessed as viable cells at 1 uM incubated for 15 mins by Annexin-V/FITC staining based FACS analysis (reference value: 84.58%); type: functional; conditions: MV4-11, 0.25 h, read-out: Activity; method in brief: as §2
MV4-11 [15] = assay: Induction of apoptosis in human MV4-11 cells assessed as viable cells at 2 uM incubated for 15 mins by Annexin-V/FITC staining based FACS analysis (reference value: 84.58%); type: functional; conditions: MV4-11, 0.25 h, read-out: Activity; method in brief: as §2
MV4-11 [16] = assay: Induction of apoptosis in human MV4-11 cells assessed as early apoptotic cells at 0.25 uM incubated for 15 mins by Annexin-V/FITC staining based FACS analysis (reference value: 7.28%); type: functional; method in brief: as §2
MV4-11 [17] = assay: Induction of apoptosis in human MV4-11 cells assessed as late apoptotic cells at 0.25 uM incubated for 15 mins by Annexin-V/FITC staining based FACS analysis (reference value: 4.36%); type: functional; method in brief: as §2
MV4-11 [18] = assay: Induction of apoptosis in human MV4-11 cells assessed as late apoptotic cells at 1 uM incubated for 15 mins by Annexin-V/FITC staining based FACS analysis (reference value: 4.36%); type: functional; conditions: 0.25 h; method in brief: as §2

Chain of Histone deacetylase 5 (Q9UQL6 whole entry, canonical isoform): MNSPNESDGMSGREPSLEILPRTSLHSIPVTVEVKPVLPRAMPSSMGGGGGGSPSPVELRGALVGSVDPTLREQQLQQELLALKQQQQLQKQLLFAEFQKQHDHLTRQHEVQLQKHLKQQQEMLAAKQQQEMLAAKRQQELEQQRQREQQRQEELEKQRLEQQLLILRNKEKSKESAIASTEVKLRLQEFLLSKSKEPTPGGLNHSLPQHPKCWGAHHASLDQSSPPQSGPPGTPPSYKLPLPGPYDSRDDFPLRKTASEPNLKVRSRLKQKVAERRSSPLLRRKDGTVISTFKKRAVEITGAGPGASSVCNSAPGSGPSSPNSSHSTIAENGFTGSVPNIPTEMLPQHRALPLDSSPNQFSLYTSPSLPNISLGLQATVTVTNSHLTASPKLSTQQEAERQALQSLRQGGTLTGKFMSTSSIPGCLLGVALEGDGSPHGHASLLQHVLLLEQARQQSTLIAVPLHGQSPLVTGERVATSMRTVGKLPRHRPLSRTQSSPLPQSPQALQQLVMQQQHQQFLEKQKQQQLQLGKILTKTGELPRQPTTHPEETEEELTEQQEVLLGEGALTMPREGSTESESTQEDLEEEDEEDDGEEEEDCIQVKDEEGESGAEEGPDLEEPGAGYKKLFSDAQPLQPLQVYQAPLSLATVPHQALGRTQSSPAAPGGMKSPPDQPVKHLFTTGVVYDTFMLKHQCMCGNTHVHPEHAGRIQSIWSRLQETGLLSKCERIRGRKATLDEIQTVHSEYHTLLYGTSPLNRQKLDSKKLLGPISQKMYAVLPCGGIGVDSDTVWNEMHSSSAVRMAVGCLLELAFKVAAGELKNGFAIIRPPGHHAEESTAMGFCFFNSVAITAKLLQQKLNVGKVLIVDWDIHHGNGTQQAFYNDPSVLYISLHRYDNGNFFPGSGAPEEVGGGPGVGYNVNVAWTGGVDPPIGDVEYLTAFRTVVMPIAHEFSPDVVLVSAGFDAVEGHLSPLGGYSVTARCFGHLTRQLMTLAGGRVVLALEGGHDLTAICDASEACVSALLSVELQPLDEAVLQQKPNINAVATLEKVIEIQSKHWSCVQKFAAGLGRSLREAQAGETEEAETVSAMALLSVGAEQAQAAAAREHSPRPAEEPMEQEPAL
Chain of Histone deacetylase 9 (Q9UKV0 whole entry): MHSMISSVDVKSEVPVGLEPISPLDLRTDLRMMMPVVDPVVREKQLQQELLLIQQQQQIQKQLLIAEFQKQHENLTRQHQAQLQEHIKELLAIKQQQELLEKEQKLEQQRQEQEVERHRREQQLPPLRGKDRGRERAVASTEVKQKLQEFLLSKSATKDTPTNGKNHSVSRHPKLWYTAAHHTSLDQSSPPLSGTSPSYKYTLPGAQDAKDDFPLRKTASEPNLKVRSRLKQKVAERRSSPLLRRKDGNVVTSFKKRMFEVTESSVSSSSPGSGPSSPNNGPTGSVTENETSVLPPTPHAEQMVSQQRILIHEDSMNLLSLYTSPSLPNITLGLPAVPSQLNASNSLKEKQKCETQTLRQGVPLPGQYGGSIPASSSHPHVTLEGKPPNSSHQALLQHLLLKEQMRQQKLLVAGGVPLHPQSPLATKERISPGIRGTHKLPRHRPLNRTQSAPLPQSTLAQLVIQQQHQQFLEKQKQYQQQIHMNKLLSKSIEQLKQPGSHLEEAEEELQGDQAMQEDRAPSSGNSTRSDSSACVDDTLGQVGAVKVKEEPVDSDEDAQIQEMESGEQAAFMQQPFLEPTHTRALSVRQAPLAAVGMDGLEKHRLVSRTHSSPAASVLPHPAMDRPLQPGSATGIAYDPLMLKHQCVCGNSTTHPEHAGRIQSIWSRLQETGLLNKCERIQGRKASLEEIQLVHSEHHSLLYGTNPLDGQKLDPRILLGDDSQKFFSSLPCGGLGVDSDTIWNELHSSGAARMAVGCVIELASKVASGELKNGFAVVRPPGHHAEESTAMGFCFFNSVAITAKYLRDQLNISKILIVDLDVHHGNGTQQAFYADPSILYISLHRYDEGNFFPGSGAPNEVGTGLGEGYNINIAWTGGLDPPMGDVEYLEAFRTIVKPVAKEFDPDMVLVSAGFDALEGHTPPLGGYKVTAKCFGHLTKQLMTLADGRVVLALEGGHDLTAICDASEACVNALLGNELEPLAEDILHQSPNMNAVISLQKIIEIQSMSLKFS
Chain of Histone deacetylase 4 (P56524 whole entry): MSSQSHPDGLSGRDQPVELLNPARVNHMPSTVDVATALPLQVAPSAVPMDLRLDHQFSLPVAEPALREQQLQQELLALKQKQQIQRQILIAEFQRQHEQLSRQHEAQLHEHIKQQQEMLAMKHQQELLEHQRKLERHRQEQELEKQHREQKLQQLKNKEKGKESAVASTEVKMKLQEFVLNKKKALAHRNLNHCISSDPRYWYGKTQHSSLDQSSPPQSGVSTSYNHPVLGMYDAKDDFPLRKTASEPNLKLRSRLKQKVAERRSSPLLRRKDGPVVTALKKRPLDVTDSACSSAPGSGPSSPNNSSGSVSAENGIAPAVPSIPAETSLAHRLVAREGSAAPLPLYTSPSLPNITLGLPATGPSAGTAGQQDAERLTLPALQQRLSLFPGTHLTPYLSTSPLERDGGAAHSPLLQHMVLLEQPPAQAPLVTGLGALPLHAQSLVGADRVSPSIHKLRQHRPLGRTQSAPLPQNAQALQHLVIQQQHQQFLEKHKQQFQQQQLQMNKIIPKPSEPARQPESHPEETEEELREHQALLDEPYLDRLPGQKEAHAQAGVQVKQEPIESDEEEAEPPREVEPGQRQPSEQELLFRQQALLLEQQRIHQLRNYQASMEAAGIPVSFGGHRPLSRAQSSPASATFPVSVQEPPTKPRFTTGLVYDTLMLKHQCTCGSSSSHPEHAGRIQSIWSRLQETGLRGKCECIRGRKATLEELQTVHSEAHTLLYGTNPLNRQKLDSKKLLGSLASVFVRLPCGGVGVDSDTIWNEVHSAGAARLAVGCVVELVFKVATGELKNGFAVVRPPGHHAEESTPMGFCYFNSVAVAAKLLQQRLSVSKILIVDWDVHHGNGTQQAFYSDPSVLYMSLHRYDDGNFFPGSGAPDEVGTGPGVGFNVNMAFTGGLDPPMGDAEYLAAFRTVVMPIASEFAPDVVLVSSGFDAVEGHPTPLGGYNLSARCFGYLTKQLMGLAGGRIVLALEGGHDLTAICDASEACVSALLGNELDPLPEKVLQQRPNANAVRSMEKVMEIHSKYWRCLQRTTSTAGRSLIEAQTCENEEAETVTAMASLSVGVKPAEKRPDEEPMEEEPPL

O=C(NO)c1ccc(CN(Cc2cccnc2)S(=O)(=O)c2cc(F)c(F)c(F)c2F)cc1
IC50 (Histone deacetylase 5): 8.65 µM | IC50 (Histone deacetylase 4): > 10 µM | Ki [1]: 0.7 nM | IC50 (Histone deacetylase 9): 2750 nM | viability at 0.25 µM (MV4-11 [2]): 33.1% | viability at 0.5 µM (MV4-11 [3]): 28.4% | viability at 4 µM (MV4-11 [4]): 7.96% | Activity (MV4-11 [5]): 15.44% | remaining at 0.25 h [6]: 88.1% | remaining at 1 h [7]: 68% | remaining at 0.5 h [8]: 80.8% | t1/2 [9]: 110 min | t1/2 [10]: 108 min | t1/2 [11]: 1.7 h | TIME [12]: 2.37 h | IC50 [13]: 2 nM

O=C(CCCCCCNC(=O)c1cnc(N(c2ccccc2)c2ccccc2Cl)nc1)NO [CITARINOSTAT]
viability at 1 µM (MV4-11 [14]): 68.4% | viability at 2 µM (MV4-11 [15]): 42.4% | Activity (MV4-11 [16]): 7.93% | Activity (MV4-11 [17]): 4.65% | Activity (MV4-11 [18]): 9.54%
